Data: ChEMBL document CHEMBL1759892 (Bioorg Med Chem Lett, 2011)

What was measured:
Cytochrome P450 2C9 = Cytochrome P450 2C9 (Homo sapiens, UniProt P11712); assay: Inhibition of CYP2C9; format: ADME
Cytochrome P450 2C19 = Cytochrome P450 2C19 (Homo sapiens, UniProt P33261); assay: Inhibition of CYP2C19; format: ADME
Cytochrome P450 2D6 = Cytochrome P450 2D6 (Homo sapiens, UniProt P10635); assay: Inhibition of CYP2D6; format: ADME
Cytochrome P450 3A4 = Cytochrome P450 3A4 (Homo sapiens, UniProt P08684); assay: Inhibition of CYP3A4; format: ADME
[1] = target: Voltage-gated inwardly rectifying potassium channel KCNH2 (Homo sapiens, UniProt Q12809); assay: Inhibition of human ERG
Salmonella typhimurium = assay: Genotoxicity in Salmonella Typhimurium by Ames test in presence of S9 fraction; format: toxicity, organism-based; details: salmonella enterica subsp. enterica serovar typhimurium
Adenosine receptor A2b [2] = target: T1, Adenosine receptor A2b (Homo sapiens, UniProt P29275); assay: Inhibition of human adenosine A2B receptor expressed in CHO cells assessed as decrease in cellular cAMP level after 20 to 25 mins; format: functional, cell-based
T1 sequence (P29275 whole entry): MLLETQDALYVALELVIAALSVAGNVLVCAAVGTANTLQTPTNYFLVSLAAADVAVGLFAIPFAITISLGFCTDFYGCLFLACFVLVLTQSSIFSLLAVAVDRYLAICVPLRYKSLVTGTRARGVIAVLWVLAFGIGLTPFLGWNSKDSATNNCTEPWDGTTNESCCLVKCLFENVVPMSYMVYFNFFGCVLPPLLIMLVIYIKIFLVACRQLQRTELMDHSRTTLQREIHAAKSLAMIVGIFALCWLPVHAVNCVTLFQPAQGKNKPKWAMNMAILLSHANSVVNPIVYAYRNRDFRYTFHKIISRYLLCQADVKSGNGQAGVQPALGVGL

Adenosine receptor A1 = target: T2, Adenosine receptor A1 (Homo sapiens, UniProt P30542); assay: Displacement of [3H]-DPCPX from human adenosine A1 receptor after 1 hr
T2 sequence (P30542 whole entry): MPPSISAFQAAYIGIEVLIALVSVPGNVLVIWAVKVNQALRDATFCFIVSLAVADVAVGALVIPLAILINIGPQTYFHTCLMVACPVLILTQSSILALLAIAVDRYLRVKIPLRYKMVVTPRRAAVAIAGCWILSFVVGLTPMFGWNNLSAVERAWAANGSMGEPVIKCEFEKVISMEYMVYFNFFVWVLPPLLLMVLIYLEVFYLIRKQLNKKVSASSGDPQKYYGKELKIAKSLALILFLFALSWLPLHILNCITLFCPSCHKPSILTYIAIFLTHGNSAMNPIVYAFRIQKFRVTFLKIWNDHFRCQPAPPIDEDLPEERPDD
In short: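 Human A1 receptor membranes, diluted in HEPES 50 mM, NaCl 100 mM, MgCl2 1 mM, were incubated with [3H]-DPCPX (4.8 nM final) and test compound for 1 h at room temperature with orbital shaking. Reactions were filtered on polyethyleneimine-treated filter plates, air dried and counted by scintillation. Values given as Ki.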

Adenosine receptor A2a = Adenosine receptor A2a (Homo sapiens, UniProt P29274); assay: Displacement of [3H]ZM241385 from human adenosine A2A receptor after 1 hr
Adenosine receptor A2b [3] = target: T1, Adenosine receptor A2b; assay: Displacement of [3H]ZM241385 from human adenosine A2B receptor expressed in CHO cells after 1 hr; format: cell-based
In short: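 Whole CHO cells expressing human A2B were harvested mechanically at 80% confluence, frozen in aliquots and resuspended in assay buffer on the day of assay. Cells were incubated with [3H]-ZM241385 (30 nM final) and test compound for 1 h at room temperature with orbital shaking. Reactions were filtered on polyethyleneimine-treated plates and counted by scintillation. Values given as Ki.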

Sequence of Adenosine receptor A2a (P29274 whole entry): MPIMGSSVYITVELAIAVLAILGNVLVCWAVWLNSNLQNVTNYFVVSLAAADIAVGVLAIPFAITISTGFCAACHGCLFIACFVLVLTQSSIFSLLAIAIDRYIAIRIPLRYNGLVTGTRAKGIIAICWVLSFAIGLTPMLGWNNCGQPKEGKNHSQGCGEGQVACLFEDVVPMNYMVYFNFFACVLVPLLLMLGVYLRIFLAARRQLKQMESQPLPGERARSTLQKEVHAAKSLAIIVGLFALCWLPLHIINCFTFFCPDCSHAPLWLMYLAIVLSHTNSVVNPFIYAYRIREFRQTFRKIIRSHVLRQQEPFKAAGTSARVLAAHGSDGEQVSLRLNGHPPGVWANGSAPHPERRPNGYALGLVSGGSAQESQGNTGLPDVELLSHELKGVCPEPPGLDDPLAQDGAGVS
Sequence of Cytochrome P450 2D6 (P10635 whole entry): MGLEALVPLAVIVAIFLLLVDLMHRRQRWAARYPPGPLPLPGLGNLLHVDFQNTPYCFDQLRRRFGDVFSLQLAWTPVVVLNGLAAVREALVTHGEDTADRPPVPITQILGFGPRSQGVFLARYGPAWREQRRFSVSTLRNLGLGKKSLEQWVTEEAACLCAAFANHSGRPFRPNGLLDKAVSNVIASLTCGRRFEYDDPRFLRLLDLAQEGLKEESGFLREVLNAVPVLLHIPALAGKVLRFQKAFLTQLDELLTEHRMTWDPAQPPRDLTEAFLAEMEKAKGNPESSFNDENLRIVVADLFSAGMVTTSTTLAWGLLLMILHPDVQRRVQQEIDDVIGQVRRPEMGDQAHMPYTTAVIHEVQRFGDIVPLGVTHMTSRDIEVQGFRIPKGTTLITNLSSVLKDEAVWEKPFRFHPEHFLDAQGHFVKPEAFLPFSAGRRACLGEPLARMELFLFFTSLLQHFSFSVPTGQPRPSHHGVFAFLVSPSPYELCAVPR
Sequence of Cytochrome P450 2C19 (P33261 whole entry): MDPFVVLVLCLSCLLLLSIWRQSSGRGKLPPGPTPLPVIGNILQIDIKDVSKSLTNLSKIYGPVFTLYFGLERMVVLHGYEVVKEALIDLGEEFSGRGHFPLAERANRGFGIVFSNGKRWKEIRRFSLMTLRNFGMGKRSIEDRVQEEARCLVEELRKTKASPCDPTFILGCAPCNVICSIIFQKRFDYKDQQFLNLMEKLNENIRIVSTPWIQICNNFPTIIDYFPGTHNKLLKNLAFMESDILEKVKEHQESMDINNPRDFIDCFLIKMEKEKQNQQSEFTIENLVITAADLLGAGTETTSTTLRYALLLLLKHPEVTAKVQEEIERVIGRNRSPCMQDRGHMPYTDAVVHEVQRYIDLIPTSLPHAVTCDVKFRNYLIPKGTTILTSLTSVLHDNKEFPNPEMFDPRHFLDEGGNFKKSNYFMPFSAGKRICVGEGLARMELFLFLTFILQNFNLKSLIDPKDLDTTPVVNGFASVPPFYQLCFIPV
Sequence of Cytochrome P450 2C9 (P11712 whole entry): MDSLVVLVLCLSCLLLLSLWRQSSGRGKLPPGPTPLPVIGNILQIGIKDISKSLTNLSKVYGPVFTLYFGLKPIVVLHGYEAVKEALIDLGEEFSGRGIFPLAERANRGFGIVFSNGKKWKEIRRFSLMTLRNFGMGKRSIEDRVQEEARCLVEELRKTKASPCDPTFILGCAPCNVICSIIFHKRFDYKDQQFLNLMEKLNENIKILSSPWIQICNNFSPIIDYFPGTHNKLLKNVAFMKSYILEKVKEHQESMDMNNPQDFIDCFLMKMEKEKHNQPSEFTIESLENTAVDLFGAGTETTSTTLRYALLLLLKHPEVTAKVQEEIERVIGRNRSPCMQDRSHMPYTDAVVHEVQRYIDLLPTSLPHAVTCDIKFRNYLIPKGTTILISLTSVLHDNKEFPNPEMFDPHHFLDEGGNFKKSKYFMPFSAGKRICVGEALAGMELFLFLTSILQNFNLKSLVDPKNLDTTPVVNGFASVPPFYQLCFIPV
Sequence of Cytochrome P450 3A4 (P08684 whole entry): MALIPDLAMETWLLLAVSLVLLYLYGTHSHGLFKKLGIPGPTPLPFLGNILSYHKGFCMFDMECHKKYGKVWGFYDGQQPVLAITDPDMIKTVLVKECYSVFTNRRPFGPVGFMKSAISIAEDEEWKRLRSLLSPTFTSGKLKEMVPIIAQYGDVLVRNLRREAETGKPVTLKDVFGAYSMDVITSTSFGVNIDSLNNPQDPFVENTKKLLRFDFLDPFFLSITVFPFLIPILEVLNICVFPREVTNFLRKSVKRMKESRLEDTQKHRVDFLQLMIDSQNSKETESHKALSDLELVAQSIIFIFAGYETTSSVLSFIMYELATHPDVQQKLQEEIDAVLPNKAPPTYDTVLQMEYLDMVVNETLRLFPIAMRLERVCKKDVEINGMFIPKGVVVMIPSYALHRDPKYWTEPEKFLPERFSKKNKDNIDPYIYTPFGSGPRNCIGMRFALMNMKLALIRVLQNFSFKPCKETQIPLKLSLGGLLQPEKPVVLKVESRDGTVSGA
Sequence of Voltage-gated inwardly rectifying potassium channel KCNH2 (Q12809 whole entry): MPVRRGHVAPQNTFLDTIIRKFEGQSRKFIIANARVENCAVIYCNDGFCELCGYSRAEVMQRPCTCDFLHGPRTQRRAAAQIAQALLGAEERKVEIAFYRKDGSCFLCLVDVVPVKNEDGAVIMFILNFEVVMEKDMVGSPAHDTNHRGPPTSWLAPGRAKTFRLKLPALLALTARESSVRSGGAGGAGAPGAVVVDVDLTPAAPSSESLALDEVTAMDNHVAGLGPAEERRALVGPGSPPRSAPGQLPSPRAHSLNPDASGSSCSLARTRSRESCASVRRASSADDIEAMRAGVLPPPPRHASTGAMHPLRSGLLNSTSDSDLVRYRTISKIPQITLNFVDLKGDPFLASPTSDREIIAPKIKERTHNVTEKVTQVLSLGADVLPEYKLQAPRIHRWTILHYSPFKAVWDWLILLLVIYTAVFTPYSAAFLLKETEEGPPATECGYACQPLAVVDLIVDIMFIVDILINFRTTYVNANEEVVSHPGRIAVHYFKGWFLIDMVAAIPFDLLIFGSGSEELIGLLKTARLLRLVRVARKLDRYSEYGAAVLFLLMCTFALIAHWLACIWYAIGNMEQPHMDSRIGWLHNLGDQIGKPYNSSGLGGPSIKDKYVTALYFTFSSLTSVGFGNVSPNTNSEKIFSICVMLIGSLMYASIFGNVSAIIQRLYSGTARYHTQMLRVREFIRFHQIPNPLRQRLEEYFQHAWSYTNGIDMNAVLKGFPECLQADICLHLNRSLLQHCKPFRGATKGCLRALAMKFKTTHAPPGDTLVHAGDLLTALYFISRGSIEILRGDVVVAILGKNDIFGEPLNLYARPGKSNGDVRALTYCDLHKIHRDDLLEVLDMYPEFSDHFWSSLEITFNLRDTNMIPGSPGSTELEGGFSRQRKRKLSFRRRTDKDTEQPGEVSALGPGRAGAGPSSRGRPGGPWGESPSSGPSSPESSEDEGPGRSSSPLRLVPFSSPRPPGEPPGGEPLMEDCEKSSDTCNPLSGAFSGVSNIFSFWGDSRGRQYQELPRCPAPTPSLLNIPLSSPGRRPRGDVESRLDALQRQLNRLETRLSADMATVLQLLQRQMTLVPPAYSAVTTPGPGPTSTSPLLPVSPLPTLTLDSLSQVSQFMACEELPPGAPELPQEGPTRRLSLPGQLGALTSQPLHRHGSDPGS

| SMILES | IC50 (Adenosine receptor A2b [2]) [nM] | Ki (Adenosine receptor A1) [nM] | Ki (Adenosine receptor A2a) [nM] | other results |
| --- | --- | --- | --- | --- |
| CCN(C(C)=O)c1ccc(OC)c2nc(NC(=O)c3ccnn3C)sc12 | – | – | – | IC50 (Cytochrome P450 2C9): > 50000 nM; IC50 (Cytochrome P450 2C19): > 50000 nM; IC50 (Cytochrome P450 2D6): > 50000 nM; IC50 (Cytochrome P450 3A4): > 50000 nM; IC50 [1]: > 100000 nM; Activity (Salmonella typhimurium): Non-toxic |
| CCN(C(C)=O)c1ccc(OC)c2nc(NC(=O)[C@@H]3CCN(S(=O)(=O)c4cccc(C(F)(F)F)c4)C3)sc12 | 42 | 220 | 600 | – |
| CCN(C(C)=O)c1ccc(OC)c2nc(NC(=O)[C@H]3CCN(C(=O)c4cccc(C(F)(F)F)c4)C3)sc12 | 41 | 120 | 710 | – |
| CCN(C(C)=O)c1ccc(OC)c2nc(NC(=O)[C@@H]3CCN(Cc4cccc(C(F)(F)F)c4)C3)sc12 | 72 | – | – | – |
| CCN(C(C)=O)c1ccc(OC)c2nc(NC(=O)C3CCN(S(=O)(=O)c4cccc(C(F)(F)F)c4)CC3)sc12 | 49 | 78 | 1040 | – |
| CCN(C(C)=O)c1ccc(OC)c2nc(NC(=O)C3CCN(Cc4cccc(C(F)(F)F)c4)CC3)sc12 | 44 | 10 | 1000 | – |
| CCN(C(C)=O)c1ccc(OC)c2nc(NC(=O)[C@H]3CC[C@H](NC(=O)c4cccc(C(F)(F)F)c4)CC3)sc12 | 28 | 7 | 470 | – |
| CCN(C(C)=O)c1ccc(OC)c2nc(NC(=O)[C@H]3CC[C@@H](NC(=O)c4cccc(C(F)(F)F)c4)CC3)sc12 | 26 | 20 | 52 | – |
| CCN(C(C)=O)c1ccc(OC)c2nc(NC(=O)N3CCC(S(=O)(=O)c4cccc(C(F)(F)F)c4)CC3)sc12 | 20 | 690 | 530 | – |
| CCN(C(C)=O)c1ccc(OC)c2nc(NC(=O)[C@@H]3CC[C@H](NCc4cccc(C(F)(F)F)c4)C3)sc12 (relative stereo) | 19 | 220 | 180 | – |

Continued by falling IC50 (Adenosine receptor A2b [2]), values first:

| IC50 (Adenosine receptor A2b [2]) [nM] | Ki (Adenosine receptor A1) [nM] | Ki (Adenosine receptor A2a) [nM] | SMILES | other results |
| --- | --- | --- | --- | --- |
| 18 | 5 | 240 | CCN(C(C)=O)c1ccc(OC)c2nc(NC(=O)N3CCC(c4cccc(C(F)(F)F)c4)CC3)sc12 | – |
| 17 | 2 | 230 | CCN(C(C)=O)c1ccc(OC)c2nc(NC(=O)C3CCN(C(=O)c4cccc(C(F)(F)F)c4)CC3)sc12 | – |
| 16 | 46 | 110 | CCN(C(C)=O)c1ccc(OC)c2nc(NC(=O)[C@H]3CC[C@@H](NS(=O)(=O)c4cccc(C(F)(F)F)c4)CC3)sc12 | – |
| 14 | 100 | 2040 | CCN(C(C)=O)c1ccc(OC)c2nc(NC(=O)[C@@H]3CCN(C(=O)c4cccc(C(F)(F)F)c4)C3)sc12 | Ki (Adenosine receptor A2b [3]): 18 nM |
| 8 | 61 | 81 | CCN(C(C)=O)c1ccc(OC)c2nc(NC(=O)[C@@H]3CC[C@H](NC(=O)c4cccc(C(F)(F)F)c4)C3)sc12 | – |
| 8 | 31 | 31 | CCN(C(C)=O)c1ccc(OC)c2nc(NC(=O)[C@@H]3CC[C@@H](NC(=O)c4cccc(C(F)(F)F)c4)C3)sc12 | – |
| 8 | 19 | 210 | CCN(C(C)=O)c1ccc(OC)c2nc(NC(=O)N3CCC(O)(c4cccc(C(F)(F)F)c4)CC3)sc12 | Ki (Adenosine receptor A2b [3]): 5 nM |
